Data published in ChEMBL document CHEMBL1122662, “3-Hydroxy-alpha-methyltyrosine progenitors: synthesis and evaluation of some (2-oxo-1,3-dioxol-4-yl)methyl esters” (J Med Chem, 1984).

Experiments:
Rattus norvegicus [1] = assay: Antihypertensive activity was evaluated in SH rats by measuring imax reduction in mean arterial pressure at 0.12 mM/kg dose administered perorally; equivalent to 25 mg/kg of methyldopa; format: functional, Artery; conditions: route oral
Procedure, shortened: (§1)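 Unanesthetized male Wistar-Okamoto spontaneously hypertensive rats (290-350 g, 16-24 weeks), six per group, dosed orally at 0.12, 0.24 or 0.47 mmol/kg, equal to 25, 50 or 100 mg/kg methyldopa; doses based on base weight. Arterial pressure recorded continuously by transducer, mean pressure printed every 1/2 h. Initial pressure and maximum fall recorded, mean ± SE.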

Rattus norvegicus [2] = assay: Antihypertensive activity was evaluated in SH rats by measuring initial mean arterial pressure at 0.47 mM/kg dose administered perorally; equivalent to 100 mg/kg of methyldopa; format: functional, Artery; conditions: route oral; procedure, shortened: as §1
Rattus norvegicus [3] = assay: Antihypertensive activity was evaluated in SH rats by measuring max reduction in mean arterial pressure at 0.47 mM/kg dose administered perorally; equivalent to 100 mg/kg of methyldopa; format: functional, Artery; conditions: route oral; procedure, shortened: as §1
Rattus norvegicus [4] = assay: Antihypertensive activity was evaluated in SH rats by measuring initial mean arterial pressure at 0.24 mM/kg dose administered perorally; equivalent to 50 mg/kg of methyldopa; format: functional, Artery; conditions: route oral; procedure, shortened: as §1
Rattus norvegicus [5] = assay: Antihypertensive activity was evaluated in SH rats by measuring max reduction in mean arterial pressure at 0.24 mM/kg dose administered perorally; equivalent to 50 mg/kg of methyldopa; format: functional, Artery; conditions: route oral; procedure, shortened: as §1
[6] = Compound was evaluated for its renal clearance after oral administration (200 mg) to Beagle dogs; format: ADME, organism-based, Canis lupus familiaris; conditions: dog, in vivo, read-out: Renal clearance
Procedure, shortened: (§2)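 Four male beagles in cross-over, single oral doses equal to 200 mg methyldopa, 100 mg iv reference. Voided urine collected through 48 h, heated with HClO4 (99 °C, 15 min) to hydrolyze conjugates, methyldopa measured by HPLC-amperometry. Urinary recovery as % dose; renal clearance as total urinary recovery divided by plasma AUC; mean ± SD.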

Rattus norvegicus [7] = assay: Antihypertensive activity was evaluated in SH rats by measuring initial mean arterial pressure at 0.12 mM/kg dose administered perorally; equivalent to 25 mg/kg of methyldopa; format: functional, Artery; conditions: route oral; procedure, shortened: as §1
[8] = Compound was evaluated for its bioavailability after oral administration (200 mg) to Beagle dogs; format: ADME, organism-based, Canis lupus familiaris; conditions: dog, in vivo
Procedure, shortened: (§3)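 Randomized cross-over in four male beagles fasted overnight and 6 h postdose, water ad libitum. Single oral doses equal to 200 mg methyldopa; 100 mg methyldopa iv as reference. Jugular blood through 10 h. Plasma deproteinized with HClO4, internal standard ethyldopa, analyzed by C-18 HPLC with amperometric detection. AUC by trapezoids plus terminal extrapolation. Systemic availability relative to iv by Kwan-Till, constant nonrenal clearance; mean ± SD.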

[9] = Systemic availability with respect to methyldopa was determined; format: ADME; procedure, shortened: as §3
[10] = Compound was evaluated for its urinary recovery after oral administration (200 mg) to Beagle dogs; format: ADME, organism-based, Canis lupus familiaris; conditions: dog, urine, read-out: Activity; procedure, shortened: as §2
[11] = Compound was evaluated for its renal clearance after intravenous administration (100 mg) to Beagle dogs
Rattus norvegicus [12] = assay: Antihypertensive activity was evaluated in SH rats by measuring imax reduction in mean arterial pressure at 0.24 mM/kg dose administered perorally; equivalent to 50 mg/kg of methyldopa; format: functional, Artery; conditions: route oral; procedure, shortened: as §1
[13] = Compound was evaluated for its bioavailability after intravenous administration (100 mg) to Beagle dogs
[14] = Compound was evaluated for its urinary recovery after intravenous administration (100 mg) to Beagle dogs

**Q.** For `Cc1oc(=O)oc1COC(=O)C(C)(N)Cc1ccc(O)c(O)c1` (stereo not given), which “Max reduction in mean arterial pressure” value (Rattus norvegicus [1]) is on record?
**A.** Its value is 29 mmHg.

**Q.** What about the “Initial mean arterial pressure” value (Rattus norvegicus [2]) of the same compound?
**A.** The value was 164 mmHg.

**Q.** And the “Max reduction in mean arterial pressure” value (Rattus norvegicus [3])?
**A.** The value was 52 mmHg.

**Q.** And the “Initial mean arterial pressure” value (Rattus norvegicus [4])?
**A.** The value was 172 mmHg.

**Q.** And the “Max reduction in mean arterial pressure” value (Rattus norvegicus [5])?
**A.** Its value is 38 mmHg.

**Q.** And the CL renal [6]?
**A.** The CL renal was 29.2 mL/min.

**Q.** What about the “Initial mean arterial pressure” value (Rattus norvegicus [7]) of the same compound?
**A.** Its value is 180 mmHg.

**Q.** What about the AUC [8] of the same compound?
**A.** Its AUC is 61.7 µg·h/mL.

**Q.** What about the Activity [9] of the same compound?
**A.** The Activity was 94.2%.

**Q.** What about the dose excreted [10] of the same compound?
**A.** The dose excreted was 53.2%.

**Q.** Which results are given for `CC(N)(Cc1ccc(O)c(O)c1)C(=O)OCc1oc(=O)oc1C(C)(C)C` (stereo not given)?
**A.** Max reduction in mean arterial pressure (Rattus norvegicus [1]): 24 mmHg; Initial mean arterial pressure (Rattus norvegicus [2]): 185 mmHg; Max reduction in mean arterial pressure (Rattus norvegicus [3]): 93 mmHg; Initial mean arterial pressure (Rattus norvegicus [4]): 172 mmHg; Max reduction in mean arterial pressure (Rattus norvegicus [5]): 45 mmHg; CL renal [6]: 29.3 mL/min; Initial mean arterial pressure (Rattus norvegicus [7]): 182 mmHg; AUC [8]: 37.4 µg·h/mL; Activity [9]: 55.7%; dose excreted [10]: 31.4%

**Q.** With `C[C@](N)(Cc1ccc(O)c(O)c1)C(=O)O` [METHYLDOPA] as the compound, how does the “Initial mean arterial pressure” value (Rattus norvegicus [4]) read?
**A.** Its value is 174 mmHg.

**Q.** What about the Renal clearance [11] of the same compound?
**A.** Its Renal clearance is 31.8 mL/min.

**Q.** What about the CL renal [6] of the same compound?
**A.** Its CL renal is 31.9 mL/min.

**Q.** What about the “Max reduction in mean arterial pressure” value (Rattus norvegicus [12]) of the same compound?
**A.** Its value is 37 mmHg.

**Q.** What about the AUC [8] of the same compound?
**A.** The AUC was 58.3 µg·h/mL.

**Q.** What about the Activity [9] of the same compound?
**A.** Its Activity is 92.1%.

**Q.** What about the AUC [13] of the same compound?
**A.** The AUC was 32600 ng·h/mL.

**Q.** What about the dose excreted [10] of the same compound?
**A.** The dose excreted was 54.2%.

**Q.** And the Activity [14]?
**A.** Its Activity is 57.7%.

**Q.** Which “Max reduction in mean arterial pressure” value (Rattus norvegicus [1]) does the source give for `CC(OC(=O)C(C)(C)C)OC(=O)C(C)(N)Cc1ccc(O)c(O)c1.Cl` (stereo not given) here?
**A.** The value was 23 mmHg.

**Q.** What about the “Initial mean arterial pressure” value (Rattus norvegicus [2]) of the same compound?
**A.** Its value is 179 mmHg.

**Q.** And the “Max reduction in mean arterial pressure” value (Rattus norvegicus [3])?
**A.** Its value is 83 mmHg.

**Q.** And the “Initial mean arterial pressure” value (Rattus norvegicus [4])?
**A.** The value was 181 mmHg.

**Q.** And the “Max reduction in mean arterial pressure” value (Rattus norvegicus [5])?
**A.** Its value is 60 mmHg.

**Q.** What about the “Initial mean arterial pressure” value (Rattus norvegicus [7]) of the same compound?
**A.** The value was 181 mmHg.
